Results on one molecule are retold here after ChEMBL document CHEMBL4219101, “Discovery of 18β-glycyrrhetinic acid conjugated aminobenzothiazole derivatives as Hsp90-Cdc37 interaction disruptors that inhibit cell migration and reverse drug resistance” (Bioorg Med Chem, 2018).

pIC50: −log10 of the molar value. Calls of active or inactive are those of the source. The rule behind the calls is not given here.

The term pIC50 denotes −log10 of the IC50, conventionally taken in molar units. For orientation: viability means the share of living cells, or the viability signal relative to a control.

For assay [1], the system named is A549. Nature of the assay: Induction of apoptosis in human A549 cells assessed as intracellular ROS levels at 10 uM after 24 hrs by FITC-DCF-DA-fluorescence based flow cytometry (reference value: 0.832%). It counts as functional. Put shortly: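 A549 cells exposed to 5 and 10 µM for 24 h, untreated cells as control. Collected, washed with ice-cold PBS and loaded with DCFH-DA in cell-free medium for 20 min at 37 °C in the dark, then washed. Fluorescence measured by flow cytometry at 485 nm excitation and 538 nm emission. Mean ± S.D. of three independent experiments.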

Assay [2] relates to A549. Nature of the assay: Cell cycle arrest in human A549 cells assessed as accumulation at G1 phase at 5 uM after 48 hrs by propidium iodide staining-based flow cytometry (reference value: 70.16%). It counts as functional.
Assay [3] has as its system A549. Nature of the assay: Antiproliferative activity against human A549 cells after 48 hrs by MTT assay. It counts as functional, cell-based. Particulars: A549, 48 h. Put shortly:
(§1)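 Cells in log phase seeded at about 1.0 × 10^5 cells/mL in 96-well plates, left 12 h at 37 °C, 5% CO2. Compounds dissolved in DMSO, added at 2.5, 5, 10, 20 and 50 µM, 48 h exposure. Absorbance read at 570/630 nm dual wavelength. Survival expressed relative to negative control. IC50 by Bliss method (n = 5), tests done in triplicate.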

Assay [4] concerns A549. Nature of the assay: Cell cycle arrest in human A549 cells assessed as accumulation at S phase after 48 hrs by propidium iodide staining-based flow cytometry. In kind it is functional. Background: In flow cytometry, cells or beads pass a laser one at a time.
The species named for a further assay is Homo sapiens. Nature of the assay: Inhibition of HSP90/Cdc37 interaction assessed as reversal of drug resistance by measuring ratio of IC50 for human doxorubicin-resistant NCI-H460 cells to IC50 for human NCI-H460 cells. In a few lines: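 Resistance factor is the ratio of IC50 in NCI-H460/DOX cells to IC50 in parental NCI-H460 cells. […] Values are mean ± SD of five separate experiments. Doxorubicin serves as the positive control.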

Assay [5] relates to A549. Nature of the assay: Induction of apoptosis in human A549 cells assessed as early apoptotic cells at 5 uM after 24 hrs by Annexin-V FITC/propidium iodide staining based flow cytometry (reference value: 0.080%).
Assay [6] in a line: Inhibition of HSP90/Cdc37 interaction in human doxorubicin-resistant NCI-H460 cells assessed as reduction in cell proliferation after 48 hrs by MTT assay. The settings on record: NCI-H460, 48 h. In a few lines: as §1
The subject of assay [7] is A549. Nature of the assay: Induction of apoptosis in human A549 cells after 24 hrs by Annexin-V FITC/propidium iodide staining based flow cytometry.
Assay [8] deals with A549. Nature of the assay: Induction of apoptosis in human A549 cells assessed as upregulation of Bax protein expression after 24 hrs by Western blot analysis. In kind it is functional, cell-based. In a few lines:
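A549 cells exposed to 5 and 10 µM for 24 h. Lysates cleared at 20000g, protein quantified by BCA and equal amounts run on 12% SDS-PAGE, then transferred to PVDF. Blocked in 5% skim milk in TBST. Probed overnight at 4 °C with antibodies to Bcl-2, Bax, caspase-9, caspase-3 and β-actin (loading reference). Chemiluminescent detection. Three independent experiments.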
On the technique in general: A western blot detects proteins with antibodies after separation by electrophoresis.

In assay [9] the target is Heat shock protein HSP 90-alpha/Hsp90 co-chaperone Cdc37 (Homo sapiens) (UniProt P07900+Q16543). Nature of the assay: Inhibition of HSP90alpha/Cdc37 interaction in human A549 cells assessed as upregulation of HSP90alpha expression at 5 to 10 uM after 24 hrs by Western blot analysis. It counts as cell-based. Put shortly: (§2)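 A549 cells exposed for 24 h, with geldanamycin as comparator. Whole-cell lysates separated by SDS-PAGE and immunoblotted for the named proteins. β-actin used as reference.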
Sequence of Heat shock protein HSP 90-alpha/Hsp90 co-chaperone Cdc37 (Homo sapiens) (Q16543 whole entry, looked up, other chains not shown): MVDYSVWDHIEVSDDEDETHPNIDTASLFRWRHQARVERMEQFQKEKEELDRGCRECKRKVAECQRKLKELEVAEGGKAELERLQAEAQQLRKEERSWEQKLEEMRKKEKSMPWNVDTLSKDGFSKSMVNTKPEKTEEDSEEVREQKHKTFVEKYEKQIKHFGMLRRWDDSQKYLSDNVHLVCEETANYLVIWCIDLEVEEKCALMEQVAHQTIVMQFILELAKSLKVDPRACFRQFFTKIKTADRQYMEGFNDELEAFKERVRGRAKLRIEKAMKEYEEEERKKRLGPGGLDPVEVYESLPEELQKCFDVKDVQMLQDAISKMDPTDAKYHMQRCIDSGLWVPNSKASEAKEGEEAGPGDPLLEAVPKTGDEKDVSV

Assay [10] relates to A549. Nature of the assay: Induction of apoptosis in human A549 cells assessed as late apoptotic cells at 10 uM after 24 hrs by Annexin-V FITC/propidium iodide staining based flow cytometry (reference value: 0.030%).
In assay [11] the test system is A549. Nature of the assay: Induction of apoptosis in human A549 cells assessed as viable cells at 10 uM after 24 hrs by Annexin-V FITC/propidium iodide staining based flow cytometry (reference value: 97.6%). The settings on record: A549, 24 h.
The test system of assay [12] is A549. Nature of the assay: Cell cycle arrest in human A549 cells assessed as accumulation at S phase at 5 uM after 48 hrs by propidium iodide staining-based flow cytometry (reference value: 19.62%). It counts as functional.
Assay [13] deals with T1, Heat shock protein HSP90 (Homo sapiens) (UniProt P07900+P08238). Nature of the assay: Inhibition of HSP90 in human A549 cells assessed as induction of HSP27 expression after 24 hrs by Western blot analysis. It counts as cell-based. In a few lines:
as §2

Assay [14] addresses T1, Heat shock protein HSP90 (Homo sapiens). Nature of the assay: Inhibition of HSP90 in human A549 cells assessed as downregulation of CDK4 expression after 24 hrs by Western blot analysis. In kind it is cell-based. In a few lines:
as §2

Assay [15] has the same target. Nature of the assay: Inhibition of HSP90 in human A549 cells assessed as downregulation of phosphorylated akt expression after 24 hrs by Western blot analysis. In kind it is cell-based. Put shortly:
as §2

The test system of the next assay is HCT-116. Nature of the assay: Antiproliferative activity against human HCT116 cells after 48 hrs by MTT assay. In kind it is functional, cell-based. Particulars: HCT-116, 48 h. In a few lines: as §1
The target in assay [16] is Heat shock protein HSP 90-beta/Hsp90 co-chaperone Cdc37 (Homo sapiens) (UniProt P08238+Q16543). Nature of the assay: Inhibition of HSP90beta/Cdc37 interaction in human A549 cells assessed as upregulation of HSP90beta expression at 5 to 10 uM after 24 hrs by Western blot analysis. In kind it is cell-based. Put shortly: as §2
Assay [17] has as its system A549. Nature of the assay: Cell cycle arrest in human A549 cells assessed as accumulation at G2 phase at 5 uM after 48 hrs by propidium iodide staining-based flow cytometry (reference value: 10.22%). In kind it is functional.

In the case of `CCOC(=O)[C@@]1(C)CC[C@]2(C)CC[C@]3(C)C(=CC(=O)[C@@H]4[C@@]5(C)CC[C@H](OC(=O)CCC(=O)Nc6nc7ccc(F)cc7s6)C(C)(C)[C@@H]5CC[C@]43C)[C@@H]2C1`, the Activity with A549 [1] is 67.5%; with A549 [2], 52.92%; in the assay with A549 [4], “Dose-dependent effect”; with A549 [5], 8.45%; with A549 [7], “Dose-dependent effect”; with A549 [8] it was “Dose-dependent effect”. In addition, the values for the Activity in the assay on A549 [10], with A549 [12] and in the assay with A549 [17] were 6.07%, 34.09% and 12.98%, respectively. Further, the pIC50 with A549 [3] was 5.39; in [6], 5.00; with HCT-116, 5.10. Moreover, the Ratio IC50 in the assay listed under Homo sapiens stood at 1.36. The inhibition result in assay [9] and in assay [16] was “Active” throughout. The viability at 10 µM in the assay on A549 [11] worked out at 78.8%. For the same molecule, the inhibition entry in [13], in assay [14] and in [15] was “Dose-dependent effect” each time.
